A short description of series [1]: Clearance in mouse microsomes. The class given is ADME, Microsome.
Series [2] addresses T1, Wee1-like protein kinase (Homo sapiens, UniProt P30291). As to the kind of experiment: Binding affinity to wild type N-terminal GST-tagged human WEE1 catalytic domain (215 to 646 residues) expressed in baculovirus expression system measured after 1 hr by TR-FRET assay. For orientation: TR-FRET usually uses a lanthanide donor and a delayed reading to cut background.
For series [3], the system named is NCI-H1299. As to the kind of experiment: Antiproliferative activity against human NCI-H1299 cells after 72 hrs by cell titer glo assay. The class given is functional, cell-based. The conditions noted are these: NCI-H1299, 72 h. (In general: In ATP-based viability assays light output follows the ATP content of the culture.)
Series [4] concerns the target T1, Wee1-like protein kinase. As to the kind of experiment: Inhibition of WEE1 in human NCI-H1299 cells assessed as reduction in Cdc2 phosphorylation at Tyr15 residue measured after 6 hrs by ELISA. The format is cell-based.
The nature of series [5]: AUC in po dosed mouse. The format is ADME, organism-based. The conditions noted are these: in vivo.
The nature of series [6]: Oral bioavailability in mouse. The format is ADME, organism-based. The conditions noted are these: in vivo.
Series [7] relates to MX1. As to the kind of experiment: Antitumor activity against BRCA1/p53 deficient human MX1 cells xenografted in SCID mouse assessed as tumor growth inhibition at 25 mg/kg/day, po administered every other 2 days for 4 times starting 24 days post-tumor innoculation and measured twice weekly. The class given is functional, organism-based.
Series [8] deals with MX1. As to the kind of experiment: Potentiation of irinotecan-induced antitumor activity against BRCA1/p53 deficient human MX1 cells xenografted in SCID mouse assessed as tumor growth inhibition at 25 mg/kg/day, po administered every other 2 days for 4 times starting from 24 days post-tumor innoculation and measured twice weekly relative to control. The format is functional. The conditions noted are these: read-out: TGI. In short, it runs like this:
(§1)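 MX-1 brei (homogenized tumour cell suspension) was injected subcutaneously into the flank of SCID mice. Treatment started at tumour volume ~350 mm³, with dosing beginning on day 24. Arms were vehicle, irinotecan 10 mg/kg/day Q4Dx4, or irinotecan 10 mg/kg/day Q4Dx4 plus test agent 25 mg/kg/day QD, 2 days on/2 days off, for 4 cycles. Tumour volumes were measured twice weekly.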
Background: Xenograft models place foreign cells or tissue in a host animal.

The nature of series [9]: Clearance in iv dosed mouse. The class given is ADME, organism-based. The conditions noted are these: in vivo.
Series [10] relates to MX1. As to the kind of experiment: Potentiation of irinotecan-induced antitumor activity against BRCA1/p53 deficient human MX1 cells xenografted in SCID mouse assessed as tumor growth delay at 25 mg/kg/day, po administered every other 2 days for 4 times starting 24 days post-tumor innoculation and measured twice weekly relative to irinotecan. The format is functional. In short, it runs like this: as §1

Series [11] has as its system MX1. As to the kind of experiment: Potentiation of irinotecan-induced antitumor activity against BRCA1/p53 deficient human MX1 cells xenografted in SCID mouse assessed as tumor growth inhibition at 25 mg/kg/day, po administered every other 2 days for 4 times 24 days post-tumor innoculation and measured twice weekly for 43 days in presence relative to irinotecan. The format is functional. The conditions noted are these: read-out: TGI. In short, it runs like this:
as §1

Series [12] is described as follows: Half life in iv dosed mouse. The class given is ADME, organism-based. Conditions: in vivo.

Activity calls are given as the source filed them.

T1 sequence (P30291 whole entry, the tested form may be a part): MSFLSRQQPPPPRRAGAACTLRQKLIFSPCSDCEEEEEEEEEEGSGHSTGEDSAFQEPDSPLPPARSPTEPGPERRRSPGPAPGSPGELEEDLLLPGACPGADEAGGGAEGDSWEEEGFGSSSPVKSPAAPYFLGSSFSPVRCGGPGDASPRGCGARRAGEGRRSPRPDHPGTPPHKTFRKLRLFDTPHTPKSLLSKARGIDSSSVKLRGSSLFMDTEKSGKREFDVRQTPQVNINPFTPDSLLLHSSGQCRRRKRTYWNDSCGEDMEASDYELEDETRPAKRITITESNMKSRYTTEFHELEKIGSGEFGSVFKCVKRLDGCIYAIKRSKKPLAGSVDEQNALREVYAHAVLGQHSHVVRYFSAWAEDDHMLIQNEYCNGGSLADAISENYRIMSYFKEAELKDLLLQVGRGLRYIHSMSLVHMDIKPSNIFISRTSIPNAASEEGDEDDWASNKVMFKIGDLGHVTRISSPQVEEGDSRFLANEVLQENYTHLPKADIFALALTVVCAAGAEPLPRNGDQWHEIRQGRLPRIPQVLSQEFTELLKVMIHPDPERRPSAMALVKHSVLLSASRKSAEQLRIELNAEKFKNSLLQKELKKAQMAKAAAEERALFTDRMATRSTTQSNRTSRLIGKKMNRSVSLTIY

For `CN1Cc2cc(Nc3ncc4c(=O)n(-c5c(Cl)cccc5Cl)cc(C(F)F)c4n3)ccc2C2(CC2)C1`, in series [1], the CLint scaled (commonly a measure of how fast metabolising enzymes remove a compound, apart from limits set by blood flow) was 753 mL/min/kg. In addition, the affinity in [2] corresponds to a Ki of 0.6 nM. In addition, the EC50 (in general, the concentration at which the effect is half-maximal) in series [3] was determined as 140 nM; in series [4], 18 nM.

Consider `CN1Cc2cc(Nc3ncc4c(=O)c(-c5c(Cl)cccc5Cl)c[nH]c4n3)ccc2C2(CC2)C1`, for which the CLint scaled in series [1] was 532 mL/min/kg. In [2], the inhibition constant (Ki) (in general, the equilibrium dissociation constant of an inhibitor or competing ligand from its target) was 0.6 nM. Moreover, the EC50 is 330 nM in series [3] and 29 nM in series [4].

In [1], `CN1Cc2cc(Nc3ncc4c(=O)c(-c5c(Cl)cccc5Cl)cn(C5CC5)c4n3)ccc2C2(CC2)C1` gave a CLint scaled of 458 mL/min/kg. In addition, the EC50 came to 390 nM in series [3] and 31 nM in series [4].

For `CN1CCN(c2ccc(Nc3ncc4c(=O)c(-c5c(Cl)cccc5Cl)cn(CC(C)(C)O)c4n3)cc2)CC1`, the CLint scaled in series [1] is 482 mL/min/kg. The Ki in [2] was found to be 0.2 nM. Further, the EC50 in [3] is greater than 10000 nM; in series [4], 4020 nM.

Regarding `CN1CCN(c2ccc(Nc3ncc4c(=O)c(-c5c(Cl)cccc5Cl)cn(C5CC5)c4n3)cc2)CC1`, the intrinsic metabolic clearance (CLint scaled) in [1] was 582 mL/min/kg. Further, in series [2], the affinity corresponds to a Ki of 1 nM. In addition, the results for the concentration for a half-maximal effect (EC50) in series [3] and in [4] were 460 nM and 22 nM, respectively.

Compound `C=Cc1cn(-c2c(Cl)cccc2Cl)c(=O)c2cnc(Nc3ccc4c(c3)CN(C)CC43CC3)nc12` gave a CLint scaled in [1] of 463 mL/min/kg. In series [2], this compound yielded a Ki of 0.3 nM. Further, the 50% effective concentration (EC50) in [3] stood at 80 nM; in series [4] it was 21 nM.

The compound `CN1Cc2cc(Nc3ncc4c(=O)n(-c5c(Cl)cccc5Cl)cc(CO)c4n3)ccc2C2(CC2)C1` had a CLint scaled in series [1] of 320 mL/min/kg. The values for the EC50 in series [3] and in series [4] were 60 nM and 25 nM, respectively.

On to `CCn1cc(-c2c(Cl)cccc2Cl)c(=O)c2cnc(Nc3ccc4c(c3)CN(C)CC43CC3)nc21`, for which the EC50 came out at 210 nM in [3] and 19 nM in [4].

For `CN1CCN(c2ccc(Nc3ncc4c(=O)c(-c5c(Cl)cccc5Cl)cn(-c5ccccc5)c4n3)cc2)CC1`, the affinity in series [2] corresponds to a Ki of 0.2 nM. Moreover, the EC50 was determined as 500 nM in series [3] and 246 nM in series [4].

`CN1CCN(c2ccc(Nc3ncc4c(=O)c(-c5c(Cl)cccc5Cl)cn(C5COC5)c4n3)cc2)CC1` showed a CLint scaled in [1] of 582 mL/min/kg. Further, the concentration for a half-maximal effect (EC50) was found to be 1720 nM in series [3] and 324 nM in series [4].

In [1], `CN1Cc2cc(Nc3ncc4c(=O)n(-c5c(F)cccc5Cl)c5nccn5c4n3)ccc2C(C)(C)C1` showed a CLint scaled of 635 mL/min/kg. In series [2], affinity was put at a Ki of 1.1 nM.

Turning to `CN(C)CCn1cc(-c2c(Cl)cccc2Cl)c(=O)c2cnc(Nc3ccc(N4CCN(C)CC4)cc3)nc21`, the CLint scaled in [1] is 1970 mL/min/kg. The compound further gave an inhibition constant Ki in series [2] of 24.4 nM. In addition, the EC50 in series [3] is 7650 nM; in series [4], 2850 nM.

On to `CN1Cc2cc(Nc3ncc4c(=O)c(-c5c(Cl)cccc5Cl)cn(C)c4n3)ccc2C2(CC2)C1`, for which the intrinsic clearance (CLint scaled) in [1] was 413 mL/min/kg. Moreover, the AUC (commonly concentration integrated over time) in series [5] was 6.2 µM·h. For the same compound, the bioavailability (as a rule, the share of a dose that reaches the circulation, judged against a reference dose that is usually intravenous) in series [6] stood at 44%. For the same compound, in [7], the TGI entry was “Active”. Also, the inhibitory constant (Ki) in series [2] came out at 0.3 nM. Besides, the values for the EC50 in [3] and in [4] were 100 nM and 11 nM, respectively. Further, the inhibition in vivo at 25 mg/kg/day in [8] was 88%; in series [11] it was 57%. Further, the clearance – broadly, the rate of elimination divided by the concentration – in series [9] is 25 mL/min/kg. Moreover, in series [10], the Activity is reported as 48%. In [12], the half-life (commonly the time needed for the level to fall by half in the phase considered) is 2.7 h.

In turn, `Cc1cn(-c2c(Cl)cccc2Cl)c(=O)c2cnc(Nc3ccc4c(c3)CN(C)CC43CC3)nc12` gave a CLint scaled in series [1] of 727 mL/min/kg. The compound also returned an inhibition constant (Ki) in series [2] of 0.5 nM. Further, the concentration for a half-maximal effect (EC50) in series [3] worked out at 130 nM; in series [4] it was 28 nM.

In series [1], `CN1CCN(c2ccc(Nc3ncc4c(=O)c(-c5c(Cl)cccc5Cl)cn(C)c4n3)cc2)CC1` showed a CLint scaled of 270 mL/min/kg. Besides, the concentration giving a half-maximal response (EC50) in series [3] stood at 520 nM; in series [4], 79 nM.

(Values after ChEMBL document CHEMBL4387719, “Investigation of biaryl heterocycles as inhibitors of Wee1 kinase” (Bioorg Med Chem Lett, 2019).)
